Source: PubChem BioAssay (several laboratories)
PAFAH1B2 inh = PAFAH1B2 (human) inhibition; recombinant PAFAH1B2, FP-rhodamine activity probe, fluorescence polarization; AID 492953; inhibition, % at 3.39 µM; hit rate 1.2% among 340,000; P68402;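 active means inhibition above the mean of all tested compounds plus 3 SD, cut at about 24% in these data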;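 further: 0% = enzyme with DMSO and 100% = wells lacking PAFAH1B2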
Target sequence (P68402 whole entry, looked up): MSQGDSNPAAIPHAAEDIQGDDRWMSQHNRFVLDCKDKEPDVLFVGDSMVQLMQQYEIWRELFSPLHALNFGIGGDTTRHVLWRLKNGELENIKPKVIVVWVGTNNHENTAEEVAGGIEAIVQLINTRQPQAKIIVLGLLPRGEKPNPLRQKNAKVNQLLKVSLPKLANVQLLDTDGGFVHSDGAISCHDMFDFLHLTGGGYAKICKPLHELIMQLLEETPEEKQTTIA
Apaf-1 inh = blocks human Apaf-1 apoptosome activity; O14727; reconstituted apoptosome caspase-3 activity, DEVD-Rh110 fluorescence; inhibition, % at 20 µM; hit rate 0.71% among 330,000; AID 489030; active means inhibition of at least 40% at 20 µM;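 further: plate controls were DMSO wells for no effect and DEVD-CHO caspase inhibitor wells for full effect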
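System: Apoptosome proteins | Medium: Hepes pH 7.5 with detergent and BSA | Also added: Cytochrome c trigger plus (Z-DEVD)2-Rh110 caspase-3 substrate | Incubation: 30 min compound preincubation, 50 min activation, room temperature | Detection: Rhodamine 110 fluorescence at Ex 480/Em 540 nm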
PAFAH2 inh = inhibitors of human PAFAH2; Q99487; recombinant PAFAH2, FP-rhodamine activity probe, fluorescence polarization; inhibition, % at 3.39 µM; hit rate 0.99% among 340,000; AID 492956;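 active means inhibition above the mean over all tested compounds plus 3 SD, cut at about 30% in these data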;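 further: inhibitors block probe labeling of enzyme so polarization drops; 0% = enzyme with DMSO and 100% = wells lacking PAFAH2 protein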
PAFAH1B3 inh = blocks human PAF acetylhydrolase 1B catalytic subunit 3 | Q15102 | recombinant PAFAH1B3, FP-rhodamine probe, fluorescence polarization | inhibition, % at 3.39 µM | hit rate 0.28% among 340,000 | AID 492972;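 active means inhibition above the screen-wide average of all tested compounds plus 3 SD, cut at about 25% in these data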;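 further: 0% = enzyme with DMSO only and 100% = wells lacking PAFAH1B3 protein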
Target sequence (Q15102 whole entry, looked up): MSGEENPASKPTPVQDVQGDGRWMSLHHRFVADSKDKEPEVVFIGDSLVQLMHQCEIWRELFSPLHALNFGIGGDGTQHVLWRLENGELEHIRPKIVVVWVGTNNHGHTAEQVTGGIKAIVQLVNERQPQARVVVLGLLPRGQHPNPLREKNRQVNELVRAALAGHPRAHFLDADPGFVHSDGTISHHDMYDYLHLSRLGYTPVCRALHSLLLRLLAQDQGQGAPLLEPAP
pPAFAH FP inh = pPAFAH (human) enzyme inhibition; Q13093; recombinant pPAFAH, FP-rhodamine probe fluorescence polarization; inhibition, % at 3.39 µM; hit rate 1.5% among 330,000; AID 463082;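 active means inhibition above the mean inhibition across the screen plus 3 SD, cut at about 25% in these data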;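 further: inhibitors block binding of the rhodamine activity-based probe so polarization drops; 0% = enzyme with DMSO and 100% = wells lacking pPAFAH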
PREPL inhibitor = inhibits the human prolyl oligopeptidase-like enzyme. inhibition, % at 5.96 µM. recombinant PREPL, fluorescence polarization activity-based probe. hit rate 0.68% among 320,000; in the data active means inhibition above about 43%;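 further: 0% = enzyme with DMSO and 100% = wells lacking enzyme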
Apaf-1 inh conf2 = Apaf-1 inhibition, single-dose confirmed. inhibition, % at 20 µM. hit rate 25% among 1,800. reconstituted apoptosome, caspase-3 DEVD-Rh110 fluorescence. shares compounds with Apaf-1 inh;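 active means mean inhibition of at least 40% at 20 µM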;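 further: plate controls were DMSO wells for no effect and DEVD-CHO caspase inhibitor control wells for full effect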
Rh110 quench = interferes with Rh110 fluorescence, flagging false Apaf-1 inhibitors; Rh110 fluorescence interference, quenched caspase reaction; shares compounds with Apaf-1 inh; activation (fluorescence interference), % at 20 µM; AID 504615; 1,800 tested, under 10 active;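 active means signal rise of 40% or more at 20 µM, treated as a fluorescence artifact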
Apaf1 inh interf = Apaf-1 inhibitor counter-screen fluorescence artifact. 460 tested, under 10 active. shares compounds with Apaf-1 inh. IC50, µM. fluorescence interference counterscreen, Apaf-1 assay format; call rule not given here
Starred values were filed as active, the others as inactive; · = no result shown. Shown are actives, neighbours in structure and some others; about 3.5% of the full set was active somewhere.

SMILES | PAFAH1B2 inh | Apaf-1 inh | PAFAH2 inh | PAFAH1B3 inh | pPAFAH FP inh | PREPL inhibitor | Apaf-1 inh conf2 | Rh110 quench | Apaf1 inh interf
O=C(N/N=C\c1ccc(-c2ccccc2[N+](=O)[O-])o1)C1COc2ccccc2O1 (centres undefined) | -1.3 | 79.5* | -0.2 | -1.1 | 12.4 | 24.8 | 7.7 | -3.3 | ·
O=C(Cc1cccc(NC(=O)C2CCN(C(=O)C3CCCC3)CC2)c1)Nc1cccc(C(=O)N2CCOCC2)c1 | 4.0 | · | -6.0 | 3.3 | · | · | · | · | ·
O=C(O)c1ccc(NC2=C/C(=N/S(=O)(=O)c3ccccc3)c3ccccc3C2=O)cc1 | 30.3* | 96.0* | 47.9* | 63.4* | · | · | 97.5* | -1.4 | >100
COC(=O)C1=C(C)N(CC2CC2)C(=NCc2cccc(Cl)c2)N[C@H]1c1ccccc1 | -5.6 | 7.5 | 4.0 | -4.8 | -0.1 | -29.8 | · | · | ·
CCc1ccc(CNc2ccc(O)cc2)cc1 | 20.0 | 95.9* | 24.9 | 23.7 | 24.1 | 8.5 | 40.7* | -1.1 | >100
COC(=O)C1=C(C)N(Cc2ccccc2)C(=NCc2cc(OC)c(OC)c(OC)c2)N[C@H]1CCc1ccccc1 | -4.7 | 48.2* | 0.5 | 2.5 | 0.4 | 17.5 | 14.3 | 5.0 | ·
COC(=O)/C(C#N)=C/c1c(N2CCCCCC2)nc2c(C)cccn2c1=O | 3.4 | 19.6 | 0.4 | 11.9 | · | · | · | · | ·
COc1ccc(OC)c(Nc2nc(-c3sc(NC(=O)c4ccccc4)nc3C)cs2)c1 | · | 3.4 | · | · | 6.4 | 3.3 | · | · | ·
C#CCOCCOCCOCCNc1nc(N2CCN(C(=O)CCCCCCCCCCNC(=O)[C@@H](CCSC)n3cc(CCO)nn3)CC2)nc(N2CCN(C(=O)CCCCCCCCCCNC(=O)[C@H](CCC(=O)O)n3cc(CCCCCN)nn3)CC2)n1 | 4.7 | 61.6* | -1.4 | 10.3 | 11.4 | 2.7 | 20.9 | 1.3 | ·
CCN1C(=O)N/C(=C/c2ccc(C)o2)C1=O | 1.7 | 9.1 | -0.3 | 1.4 | 0.0 | 12.0 | · | · | ·
FC(F)(F)c1ccc(CN2C[C@@H]3C(c4ccc(Cl)nc4)C4(c5cccnc5)CC3(C4)[C@H]2c2ccccc2)cc1 (some centres undefined) | · | 42.0* | · | · | 1.7 | 18.8 | 20.0 | 16.9 | ·
CCc1ccc(-c2csc3ncn(CC(=O)NCc4ccco4)c(=O)c23)cc1 | 2.2 | 6.3 | -0.8 | 0.2 | 6.9 | -48.1 | · | · | ·
Cc1ccc(S(=O)(=O)Nc2ccc3c(c2)n(C)c(=O)n3C)c(C)c1 | 3.9 | -2.4 | 7.8 | 2.9 | -6.4 | -4.8 | · | · | ·
NC1(C#Cc2ccc3c(=O)c4ccccc4sc3c2)CCCCC1 | -1.8 | 60.1* | -4.7 | 3.6 | 1.4 | 9.3 | 22.9 | 0.6 | ·
OCCNc1ncnc2c1c(-c1ccccc1)c(-c1ccccc1)n2Cc1ccco1 | 6.3 | 2.1 | -11.6 | 16.9 | 14.0 | 4.5 | · | · | ·
O=C1c2ccccc2-c2nnc(-c3ccc(O)cc3)cc21 | 4.6 | 90.7* | -0.3 | 24.5 | 9.9 | 17.6 | 11.1 | 0.5 | ·
O=C(N/N=C/c1ccc(-c2ccccc2[N+](=O)[O-])o1)c1cncc(Br)c1 | -2.6 | 80.8* | 5.6 | 6.2 | 7.6 | 19.4 | 36.3 | 5.9 | ·
CCOc1cccc2sc(N(CCCN(C)C)C(=O)c3ccc(S(=O)(=O)N(C)Cc4ccccc4)cc3)nc12 | 1.7 | 61.9* | -0.1 | 3.6 | -0.9 | 31.1 | 26.5 | 11.0 | ·
CC1=NN(c2ccccc2)C(=O)/C1=C\c1c(C)[nH]n(-c2ccccc2)c1=O | -1.7 | 22.7 | -4.2 | 4.4 | 1.2 | 11.2 | · | · | ·
